Laboratory results as given in the array DNA melting data of Ke et al. (doi:10.1101/2024.01.08.574731).

Columns and labels:
[1] = folding enthalpy; higher = less favourable; fluorescence melt of hairpins on a sequencing array, two-state fit; details: sodium 0.088 M
Summary of the method: (§1)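 Melting temperature and folding enthalpy were obtained by bootstrapped two-state fitting. Fits used Cy3 fluorescence of library hairpins with annealed Cy3 and quencher oligos on a sequenced MiSeq flow cell, imaged in 50 mM Na-HEPES pH 8.0, 25 mM NaCl in 2.5 °C steps up to 60 °C and normalised to pre-quench Cy3 and control constructs. Four replicates were combined by inverse-variance weighting, and fitted temperatures were raised by 9.35 °C to match UV melts.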

[2] = melting temperature; fluorescence melt of hairpins on a sequencing array, two-state fit, raised by 9.35 °C to match UV melts; details: sodium 0.088 M
Summary of the method: as §1

Row | Sequence | folding enthalpy [1] | Tm [2]
1 | GATCTAGGACTAGATC ((((((....)))))) | -39.7 kcal/mol | 47.4 °C
2 | GATCTAGGGCTAGATC ((((((....)))))) | -32.9 kcal/mol | 43.5 °C
3 | GATCTAGGGTTAGATC ((((((....)))))) | -28.4 kcal/mol | 37.4 °C
4 | GATCTAGGTGTAGATC ((((((....)))))) | -31 kcal/mol | 42.9 °C
5 | GATCTAGGTTAGATC ((((((...)))))) | -28.5 kcal/mol | 39.2 °C
6 | GATCTAGTAATAGATC ((((((....)))))) | -35.8 kcal/mol | 47.9 °C
7 | GATCTAGTAGTAGATC ((((((....)))))) | -29.1 kcal/mol | 43.4 °C
8 | GATCTATACTAGATC ((((((...)))))) | -32.6 kcal/mol | 40.6 °C
9 | GATCTATAGGTAGATC ((((((....)))))) | -32.8 kcal/mol | 42.2 °C
10 | GATCTATAGTTAGATC ((((((....)))))) | -27.1 kcal/mol | 39.4 °C
11 | GATCTATATATAGATC ((((((....)))))) | -46.8 kcal/mol | 46.4 °C
12 | GATCTATATTAGATC ((((((...)))))) | -26.1 kcal/mol | 40.9 °C
13 | GATCTATCCATAGATC ((((((....)))))) | -38.1 kcal/mol | 46.5 °C
14 | GATCTATCCTAGATC ((((((...)))))) | -30.6 kcal/mol | 41.1 °C
15 | GATCTATCTTAGATC ((((((...)))))) | -24.6 kcal/mol | 41.4 °C
16 | GATCTATGAGTAGATC ((((((....)))))) | -40.3 kcal/mol | 45.5 °C
17 | GATCTATGGATAGATC ((((((....)))))) | -29.5 kcal/mol | 43 °C
18 | GATCTATGGCTAGATC ((((((....)))))) | -30.1 kcal/mol | 37.6 °C
19 | GATCTATGGGTAGATC ((((((....)))))) | -33.2 kcal/mol | 45.6 °C
20 | GATCTATTACTAGATC ((((((....)))))) | -32.4 kcal/mol | 39.2 °C
21 | GATCTATTCTAGATC ((((((...)))))) | -27.6 kcal/mol | 41.3 °C
22 | GATCTATTGCTAGATC ((((((....)))))) | -32.8 kcal/mol | 40.5 °C
23 | GATCTCAAAGGAGATC ((((((....)))))) | -33.4 kcal/mol | 48.2 °C
24 | GATCTCAAGTGAGATC ((((((....)))))) | -34.5 kcal/mol | 51.5 °C

Row | Sequence | folding enthalpy [1] | Tm [2]
25 | GATCTCACAGAGATC ((((((...)))))) | -39.3 kcal/mol | 56.1 °C
26 | GATCTCACGTGAGATC ((((((....)))))) | -54.2 kcal/mol | 55.1 °C
27 | GATCTCAGCGAGATC ((((((...)))))) | -35.3 kcal/mol | 56.6 °C
28 | GATCTCAGCTGAGATC ((((((....)))))) | -46.8 kcal/mol | 54.9 °C
29 | GATCTCATCAGAGATC ((((((....)))))) | -35.2 kcal/mol | 55.6 °C
30 | GATCTCATCCGAGATC ((((((....)))))) | -39.2 kcal/mol | 53.2 °C
31 | GATCTCCAGGAGATC ((((((...)))))) | -37.3 kcal/mol | 52.3 °C
32 | GATCTCCAGGGAGATC ((((((....)))))) | -36.5 kcal/mol | 55 °C
33 | GATCTCCATTGAGATC ((((((....)))))) | -33.7 kcal/mol | 52.3 °C
34 | GATCTCCCAGGAGATC ((((((....)))))) | -36.4 kcal/mol | 56.8 °C
35 | GATCTCCCTAGAGATC ((((((....)))))) | -36.2 kcal/mol | 55.7 °C
36 | GATCTCCGACGAGATC ((((((....)))))) | -38.1 kcal/mol | 50 °C
37 | GATCTCCGATGAGATC ((((((....)))))) | -31.3 kcal/mol | 50.7 °C
38 | GATCTCCGCCGAGATC ((((((....)))))) | -49.6 kcal/mol | 50.9 °C
39 | GATCTCCGCGAGATC ((((((...)))))) | -44.8 kcal/mol | 55.4 °C
40 | GATCTCCGGCGAGATC ((((((....)))))) | -27.1 kcal/mol | 50.7 °C
41 | GATCTCCGGGGAGATC ((((((....)))))) | -43.9 kcal/mol | 55.7 °C
42 | GATCTCCGTGAGATC ((((((...)))))) | -36.2 kcal/mol | 56.3 °C
43 | GATCTCCGTGGAGATC ((((((....)))))) | -47.9 kcal/mol | 59.2 °C
44 | GATCTCCTAGGAGATC ((((((....)))))) | -36 kcal/mol | 57.8 °C
45 | GATCTCCTCGGAGATC ((((((....)))))) | -52.8 kcal/mol | 58 °C
46 | GATCTCCTGAGAGATC ((((((....)))))) | -39 kcal/mol | 53.2 °C
47 | GATCTCCTGGGAGATC ((((((....)))))) | -43.3 kcal/mol | 56.5 °C
48 | GATCTCCTTTGAGATC ((((((....)))))) | -39.6 kcal/mol | 51.7 °C

Row | Sequence | folding enthalpy [1] | Tm [2]
49 | GATCTCGACCGAGATC ((((((....)))))) | -51.9 kcal/mol | 56.1 °C
50 | GATCTCGAGGAGATC ((((((...)))))) | -34.5 kcal/mol | 52.8 °C
51 | GATCTCGATGAGATC ((((((...)))))) | -37.2 kcal/mol | 53 °C
52 | GATCTCGATTGAGATC ((((((....)))))) | -39.4 kcal/mol | 51.7 °C
53 | GATCTCGCAAGAGATC ((((((....)))))) | -37.5 kcal/mol | 67.3 °C
54 | GATCTCGCGGAGATC ((((((...)))))) | -35.4 kcal/mol | 54.9 °C
55 | GATCTCGCTAGAGATC ((((((....)))))) | -43.5 kcal/mol | 67.6 °C
56 | GATCTCGCTGAGATC ((((((...)))))) | -43.6 kcal/mol | 53.8 °C
57 | GATCTCGCTTGAGATC ((((((....)))))) | -36.8 kcal/mol | 54.4 °C
58 | GATCTCGGAAACGAGACC (.(((((....))))).) | -16.5 kcal/mol | 40.7 °C
59 | GATCTCGGAAGAGATC ((((((....)))))) | -37.4 kcal/mol | 63.6 °C
60 | GATCTCGGGGAGATC ((((((...)))))) | -30.2 kcal/mol | 54.3 °C
61 | GATCTCGGTAGAGATC ((((((....)))))) | -32.7 kcal/mol | 66.5 °C
62 | GATCTCGTAGAGATC ((((((...)))))) | -37.2 kcal/mol | 67.9 °C
63 | GATCTCGTCCGAGATC ((((((....)))))) | -38.4 kcal/mol | 60.5 °C
64 | GATCTCGTCGGAGATC ((((((....)))))) | -43.5 kcal/mol | 54.5 °C
65 | GATCTCGTGCGAGATC ((((((....)))))) | -54.9 kcal/mol | 56.3 °C
66 | GATCTCGTTCGAGATC ((((((....)))))) | -41.4 kcal/mol | 60.9 °C
67 | GATCTCTAAGAGATC ((((((...)))))) | -31.5 kcal/mol | 51.5 °C
68 | GATCTCTACAGAGATC ((((((....)))))) | -45.2 kcal/mol | 55.8 °C
69 | GATCTCTACGAGATC ((((((...)))))) | -40 kcal/mol | 55.1 °C
70 | GATCTCTACGGAGATC ((((((....)))))) | -36 kcal/mol | 55.6 °C
71 | GATCTCTCAGGAGATC ((((((....)))))) | -48 kcal/mol | 54.2 °C
72 | GATCTCTCGAGAGATC ((((((....)))))) | -40.5 kcal/mol | 54.1 °C

Row | Sequence | folding enthalpy [1] | Tm [2]
73 | GATCTCTCTAGAGATC ((((((....)))))) | -37.4 kcal/mol | 56.3 °C
74 | GATCTCTGCAGAGATC ((((((....)))))) | -41.6 kcal/mol | 57 °C
75 | GATCTCTGGAGAGATC ((((((....)))))) | -34.4 kcal/mol | 53.1 °C
76 | GATCTCTGTCGAGATC ((((((....)))))) | -37.4 kcal/mol | 51.8 °C
77 | GATCTCTTATGAGATC ((((((....)))))) | -43.4 kcal/mol | 54.1 °C
78 | GATCTCTTGGGAGATC ((((((....)))))) | -40.4 kcal/mol | 54 °C
79 | GATCTCTTTGGAGATC ((((((....)))))) | -44.5 kcal/mol | 55.1 °C
80 | GATCTCTTTTGAGATC ((((((....)))))) | -39.2 kcal/mol | 55 °C
81 | GATCTGACACAGATC ((((((...)))))) | -35.7 kcal/mol | 48.1 °C
82 | GATCTGACCACAGATC ((((((....)))))) | -36.3 kcal/mol | 49 °C
83 | GATCTGAGCTCAGATC ((((((....)))))) | -51.6 kcal/mol | 55.6 °C
84 | GATCTGATAACAGATC ((((((....)))))) | -35.7 kcal/mol | 47 °C
85 | GATCTGATCGCAGATC ((((((....)))))) | -11.2 kcal/mol | 42.3 °C
86 | GATCTGATTACAGATC ((((((....)))))) | -40.5 kcal/mol | 50 °C
87 | GATCTGATTGCAGATC ((((((....)))))) | -29.1 kcal/mol | 48.2 °C
88 | GATCTGCAACCAGATC ((((((....)))))) | -31.7 kcal/mol | 46.2 °C
89 | GATCTGCATTCAGATC ((((((....)))))) | -39.6 kcal/mol | 48.9 °C
90 | GATCTGCCACAGATC ((((((...)))))) | -31.8 kcal/mol | 48.9 °C
91 | GATCTGCCATCAGATC ((((((....)))))) | -46 kcal/mol | 49.4 °C
92 | GATCTGCCCCCAGATC ((((((....)))))) | -34.5 kcal/mol | 48.3 °C
93 | GATCTGCCCTCAGATC ((((((....)))))) | -42.5 kcal/mol | 49.8 °C
94 | GATCTGCCTACAGATC ((((((....)))))) | -41.8 kcal/mol | 50.8 °C
95 | GATCTGCGAAAGCAAATC (((.(((....))).))) | -18.4 kcal/mol | 36.5 °C
96 | GATCTGCGAAAGCATATC (((.(((....))).))) | -20.7 kcal/mol | 41.1 °C
